Reference: ChEMBL document CHEMBL3734651, “Synthesis of dihydropyrimidine α,γ-diketobutanoic acid derivatives targeting HIV integrase” (Eur J Med Chem, 2015)

Experiments:
[1] = biological target: T1, Human immunodeficiency virus type 1 integrase (Human immunodeficiency virus 1, UniProt Q7ZJM1); test: Inhibition of recombinant HIV-1 integrase stand transfer activity expressed in Escherichia coli BL21(DE3) cells using 32P-labeled DNA substrate after 1 hr by densitometric analysis
[2] = biological target: T1, Human immunodeficiency virus type 1 integrase; test: Inhibition of recombinant HIV-1 integrase 3'-processing activity expressed in Escherichia coli BL21(DE3) cells using 32P-labeled DNA substrate after 1 hr by densitometric analysis
In short: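 Reaction run 1 h at 37 °C, then stopped with an equal volume of formamide loading buffer containing 1% SDS, 0.25% bromophenol blue and xylene cyanol. Products resolved on 16% denaturing polyacrylamide sequencing gels; dried gels imaged. Value reported as the concentration giving 50% inhibition.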

[3] = tested on: Human immunodeficiency virus 1; test: Antiviral activity against HIV1 infected in human peripheral blood mononuclear cells assessed as inhibition of reverse transcriptase activity incubated for 6 days; assay type: functional, organism-based; conditions: Human immunodeficiency virus 1, 144 h
[4] = (§1) Cytotoxicity against human PBMC assessed as reduction in cell growth incubated for 5 days by CellTiter 96 AQueous One Solution cell proliferation assay; assay type: cell-based; conditions: PBMC (peripheral blood mononuclear cells)
[5] = (§2) Cytotoxicity against human CEM cells assessed as reduction in cell growth incubated for 5 days by CellTiter 96 AQueous One Solution cell proliferation assay; assay type: cell-based, CCRF-CEM; conditions: CEM (CCRF-CEM) cells
[6] = (§3) Cytotoxicity against African green monkey Vero cells assessed as reduction in cell growth incubated for 5 days by CellTiter 96 AQueous One Solution cell proliferation assay; assay type: cell-based; conditions: chlorocebus sabaeus, Vero cells
[7] = tested on: PBMC; test: as §1; assay type: cell-based; conditions: pbmc, 120 h
[8] = tested on: CCRF-CEM; test: as §2; assay type: cell-based; conditions: ccrf-cem, 120 h
[9] = tested on: Vero; test: as §3; assay type: cell-based; conditions: chlorocebus sabaeus, vero, 120 h

T1 sequence (Q7ZJM1 whole entry): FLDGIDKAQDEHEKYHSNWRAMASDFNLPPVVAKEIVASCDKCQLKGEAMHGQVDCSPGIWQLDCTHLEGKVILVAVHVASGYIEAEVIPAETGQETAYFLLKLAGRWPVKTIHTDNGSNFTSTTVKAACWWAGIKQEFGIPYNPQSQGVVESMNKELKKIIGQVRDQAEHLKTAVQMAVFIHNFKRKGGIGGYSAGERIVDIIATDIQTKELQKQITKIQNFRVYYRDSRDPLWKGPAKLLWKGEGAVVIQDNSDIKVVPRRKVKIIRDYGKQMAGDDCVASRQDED

| Structure (SMILES) | IC50 [1] | IC50 [2] | further results |
| --- | --- | --- | --- |
| CCOC(=O)c1c(-c2ccccc2)nc(=O)n(Cc2ccc(C(=O)/C=C(\O)C(=O)O)cc2)c1C | 2.4 µM | > 111 µM | – |
| CCOC(=O)c1c(-c2ccc(F)cc2)nc(=O)n(Cc2ccc(C(=O)/C=C(\O)C(=O)O)cc2)c1-c1ccccc1 | 2.4 µM | 16.6 µM | – |
| CCOC(=O)c1c(-c2ccc(F)cc2)nc(=O)n(Cc2ccc(C(=O)/C=C(\O)C(=O)O)cc2)c1C(C)C | 3.6 µM | 40 µM | – |
| CCOC(=O)c1c(-c2ccc(OC)cc2)nc(=O)n(Cc2ccc(C(=O)/C=C(\O)C(=O)OC(C)C)cc2)c1-c1ccccc1 | – | – | EC50 [3]: 80.6 µM; CC50 at 120 h [4]: > 100 µM; CC50 at 120 h [5]: 25.3 µM; CC50 at 120 h [6]: > 100 µM |
| CCOC(=O)c1c(-c2ccccc2)nc(SCc2ccc(C(=O)/C=C(\O)C(=O)O)cc2)nc1-c1ccc(F)cc1 | 2.8 µM | 22 µM | – |
| CCOC(=O)c1c(-c2ccccc2)nc(SCc2ccc(C(=O)/C=C(\O)C(=O)O)cc2)nc1-c1ccc(OC)cc1 | 1.2 µM | 23 µM | – |
| CCOC(=O)c1c(-c2ccccc2)nc(=O)n(Cc2ccc(C(=O)/C=C(\O)C(=O)O)cc2)c1-c1ccccc1 | 2 µM | 18.4 µM | – |
| CCOC(=O)c1c(Cc2ccccc2)nc(=O)n(Cc2ccc(C(=O)/C=C(\O)C(=O)OC(C)C)cc2)c1C | – | – | EC50 [3]: 17.2 µM; CC50 [7]: 77 µM; CC50 [8]: 7.3 µM; CC50 [9]: 32.9 µM |
| CCOC(=O)c1c(-c2ccc(F)cc2)nc(=O)n(Cc2ccc(C(=O)/C=C(\O)C(=O)O)cc2)c1C | 1.3 µM | 17.4 µM | – |
| CCOC(=O)c1c(-c2ccccc2)nc(=O)n(Cc2ccc(C(=O)/C=C(\O)C(=O)O)cc2)c1C(C)C | 2.3 µM | 37.5 µM | – |
| CCOC(=O)c1c(-c2ccccc2)nc(SCc2ccc(C(=O)/C=C(\O)C(=O)O)cc2)nc1-c1ccccc1 | 6.1 µM | 30 µM | – |
| CCOC(=O)c1c(CC)nc(SCc2ccc(C(=O)/C=C(\O)C(=O)O)cc2)nc1-c1ccc(OC)cc1 | 2.27 µM | 30.7 µM | – |
| CCOC(=O)c1c(CC)nc(SCc2ccc(C(=O)/C=C(\O)C(=O)O)cc2)nc1-c1ccc(F)cc1 | 0.92 µM | 29.3 µM | – |
| CCOC(=O)c1c(-c2ccc(OC)cc2)nc(=O)n(Cc2ccc(C(=O)/C=C(\O)C(=O)O)cc2)c1CC | 5.6 µM | 72 µM | – |
| CCOC(=O)c1c(CC)nc(SCc2ccc(C(=O)/C=C(\O)C(=O)O)cc2)nc1-c1ccccc1 | 2.23 µM | 21.1 µM | – |
| CCOC(=O)c1c(-c2ccc(F)cc2)nc(=O)n(Cc2ccc(C(=O)/C=C(\O)C(=O)O)cc2)c1CC | 1.1 µM | 35 µM | – |
| CCOC(=O)c1c(-c2cc(C)cc(C)c2)nc(=O)n(Cc2ccc(C(=O)/C=C(\O)C(=O)O)cc2)c1-c1ccccc1 | 1.3 µM | 16.3 µM | – |
| CCOC(=O)c1c(-c2ccccc2)nc(=O)n(Cc2ccc(C(=O)/C=C(\O)C(=O)O)cc2)c1CC | 0.64 µM | 19.1 µM | – |
| CCOC(=O)c1c(-c2ccc(OC)cc2)nc(=O)n(Cc2ccc(C(=O)/C=C(\O)C(=O)O)cc2)c1-c1ccccc1 | 1.9 µM | 17.2 µM | – |
| CCOC(=O)c1c(Cc2ccccc2)nc(=O)n(Cc2ccc(C(=O)/C=C(\O)C(=O)O)cc2)c1C | 0.19 µM | 16.9 µM | – |
| CCOC(=O)c1c(CC)nc(SCc2ccc(C(=O)/C=C(\O)C(=O)OC(C)C)cc2)nc1-c1ccc(F)cc1 | – | – | EC50 [3]: 25.6 µM; CC50 [7]: 43.2 µM; CC50 [8]: 5.2 µM; CC50 [9]: 39.5 µM |
| CCOC(=O)c1c(-c2ccccc2)nc(=O)n(Cc2ccc(Cc3cccc(C(=O)/C=C(\O)C(=O)OC(C)C)c3)cc2)c1CC | – | – | EC50 [3]: 36.8 µM; CC50 at 120 h [4]: 47.6 µM; CC50 at 120 h [5]: 8.9 µM; CC50 at 120 h [6]: > 100 µM |
| CCOC(=O)c1c(-c2ccccc2)nc(=O)n(Cc2ccc(C(=O)/C=C(\O)C(=O)OC(C)C)cc2)c1CC | – | – | EC50 [3]: > 100 µM; CC50 [7]: > 100 µM; CC50 [8]: 21.4 µM; CC50 [9]: > 100 µM |
| CCOC(=O)c1c(-c2ccc(OC)cc2)nc(=O)n(Cc2ccc(C(=O)/C=C(\O)C(=O)O)cc2)c1C(C)C | 3.3 µM | 19.2 µM | – |
| Cc1cn([C@H]2C[C@H](N=[N+]=[N-])[C@@H](CO)O2)c(=O)[nH]c1=O [ZIDOVUDINE] | – | – | CC50 at 120 h [4]: > 100 µM; CC50 [8]: 56.1 µM; CC50 [9]: 39.5 µM |
